# The RNAGym collection of RNA variant scans (doi:10.1126/science.aae0568)
# This sample holds only a part of the variants without activity.
# B1: tRNA (parent)
# chain: GUUCCGUUGGCGUAAUGGUAACGCGUCUCCCUCCUAAGGAGAAGACUGCGGGUUCGAGUCCCGUACGGAACG
# Variants of: B1
# Assay: yeast fitness relative to wild type (ratio to wild type); higher = fitter; tRNA-Arg(CCU), competitive growth, 37 C, YPD
# Outline: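 Variants of the tRNA-Arg(CCU) gene were chemically synthesised with a 3% per-site mutation rate across 69 sites and placed at the native genomic locus in Saccharomyces cerevisiae. Six parallel replicates of the pooled strains were competed in YPD at 37°C for 24 hours, and gene amplicons from the start and end populations were read by 100-nucleotide paired-end sequencing. Darwinian fitness relative to wild type was derived from changes in genotype frequencies. Genotypes required ≥ 100 starting reads, and estimates < 0.5 were set to 0.5.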
row,Variant,yeast fitness
1,C4G C30A G50U C66U,≤ 0.5
2,C33A A36U,0.615
3,C5U U8C A20G C30A C61A G67U,≤ 0.5
4,C22U A42U G44U G63A,0.608
5,G10A G68C,0.768
6,C4G U13G U16A,≤ 0.5
7,U7G A15C C24U A43G G51A U54C G67C,0.78
8,A20U G23A C31U G39A,≤ 0.5
9,C4G A37U C60U,≤ 0.5
10,U13C C22A G23C C34U A36G A40U,≤ 0.5
11,C30U C46G C49U,0.641
12,U2C C27G C46U,0.705
13,C5G C46G,0.751
14,U8C C24G G38C U53G,0.635
15,U2A C11G G51A C60U,≤ 0.5
16,U3C C27A,0.706
17,G6A C22G C33A A36C A43G C55G,≤ 0.5
18,G56C A69U A70U,≤ 0.5
19,C4A G18C A43C C62G A65C C66A,≤ 0.5
20,C30U A43G G51C,≤ 0.5
21,G41C C46U,1.03
22,G48C G67C,0.563
23,U2C G9C U13C A20C,≤ 0.5
24,A37C A65U,0.866

row,Variant,yeast fitness
1,G9C G10C A36U G44A C46G,0.563
2,C33U G38U,0.632
3,G17C G58C C62U,≤ 0.5
4,G23C G41C C49U,≤ 0.5
5,G9A C29U U59G A65C,≤ 0.5
6,A15C G39A A65G,0.517
7,C4G C22U C30U C33U A45C,≤ 0.5
8,A15C C22A,0.697
9,C5A U32C A36G,0.53
10,A43G U47C A65U,0.668
11,U7G U19A C22G C24G A40G C55G G68C,≤ 0.5
12,A20C C31A G48A U59C,≤ 0.5
13,G10C C24A G44C,≤ 0.5
14,U19C C33G A57G C61G A69G,0.65
15,C11G A20C G23A G52C C61U,0.662
16,G38A G58A,1.06
17,U3A C11A C33U G58C,≤ 0.5
18,U8C U19C,0.978
19,A21G G23A A40C G52A,≤ 0.5
20,U7G C29G C46U A65U,≤ 0.5
21,U7G C24U C33U,0.568
22,G9A U13C U19C C34U,0.549
23,C27U U28A A37G C49U A57C G58C,0.683
24,A36C C49U C55U C60U,≤ 0.5

row,Variant,yeast fitness
1,C11A G17C A36G G41C A45G C49U,≤ 0.5
2,A37U C49U C61G,≤ 0.5
3,C4A C31G C62G G68C,≤ 0.5
4,A14G U26G,0.81
5,A21C A65C G67U,≤ 0.5
6,U28G A43G A45G C49U A57U,≤ 0.5
7,C4G G58C C66U,0.73
8,U16A A37C G48C,0.546
9,C11A U16C G18C A20G A45C A57C G68C,≤ 0.5
10,G6A A14C A37U,0.689
11,C24U U28C A40C G68C,≤ 0.5
12,G50C C61A,0.544
13,A57C C61G A69C,≤ 0.5
14,C11G A21C G56A,≤ 0.5
15,C27A A37C G52A U59A,≤ 0.5
16,C4U C27A C30U A37U C60G,0.639
17,C30U G38C C62G,≤ 0.5
18,G12A U32G C46A,≤ 0.5
19,U3A U59G,0.81
20,A43U G50A G52U A69C,≤ 0.5
21,C4A C5U C22U C34A,0.576
22,U16G A20U G38A,0.538
23,U28C G51C,0.502
24,C30U C60A A70C,≤ 0.5

row,Variant,yeast fitness
1,C4U U32A G50A G67A,≤ 0.5
2,C31U G63C G67C A69U,0.511
3,C60U A69C,0.713
4,G6A A14G G23A C24G G44A,≤ 0.5
5,U2A U8G C33A G38A,≤ 0.5
6,C22A G50C A65G,≤ 0.5
7,C11U C31U C46G U47A A65C,≤ 0.5
8,U2G C27A G67U,≤ 0.5
9,U32A C55A C61U,0.536
10,C11U U19C C31A G50U C62G,≤ 0.5
11,C5G C11G C31G,≤ 0.5
12,G9C G38A,0.624
13,C5A U13C C29U G48C G52C A57C G58A,≤ 0.5
14,G56A A69C A70U,0.825
15,A15C A70C,0.751
16,C5G U47C G51A A65C,0.548
17,C5A C11A C30U C31A G58A G67C,0.548
18,G17C U28G C29U A37C A65C,≤ 0.5
19,C5G G6C,0.718
20,U13A G41C G52A,≤ 0.5
21,G12C C34U G44A G52A,≤ 0.5
22,U26C C30G G67C,≤ 0.5
23,C4U A65G,0.877
24,C4G G52C,0.655

row,Variant,yeast fitness
1,A37C C46U A69U,0.7
2,G25C U59A,0.804
3,U7C G17C A20G C27A G48A,0.509
4,U28C C33G G38A,≤ 0.5
5,A43C A69C,1.04
6,G10A A21C C34U,≤ 0.5
7,A14U,0.667
8,C5A A21G G67C,0.933
9,A14U U59A,0.583
10,C4U U16C A36U C49U G58C C66U,≤ 0.5
11,U13C C66U,0.932
12,C27G A40C C55G,≤ 0.5
13,C27G C30U G56A,≤ 0.5
14,G18A A21C C33G A37U U64G,≤ 0.5
15,A15U A45C C46A G67A,≤ 0.5
16,C22G U47G C66U A69C,≤ 0.5
17,A20C C24G C27U C31G U54C A65C,≤ 0.5
18,A14C A37C G51A U59A,0.56
19,U2A U8C U47A G68C,≤ 0.5
20,U28A C55G C62U,≤ 0.5
21,U32A U64A G67A,≤ 0.5
22,C30G A40C A42G,≤ 0.5
23,A14G A37C G56A,≤ 0.5
24,G9A U16A C30G A57C,≤ 0.5

row,Variant,yeast fitness
1,A20G C22G C30U U54C,≤ 0.5
2,U3G A21C G67U,≤ 0.5
3,U16A A45C,0.994
4,G17C C22G C24A C62A C66U,≤ 0.5
5,C4A G6A C30A A65G,≤ 0.5
6,A36C U54C,≤ 0.5
7,G12C A43U A70C,0.521
8,U8C C22U G23C C33G C49U,≤ 0.5
9,C29G G68U,0.68
10,A57C,0.62
11,C22U G25A G67C,0.535
12,A45U A70C,0.987
13,A21G C30U G67A,0.633
14,C11U U35A G38A C61G,0.565
15,A14G C29U G39A C49U G56C,≤ 0.5
16,C24G C29U C49U,≤ 0.5
17,U3C C27G C33A,0.655
18,C11G A42U A43C,≤ 0.5
19,A14C C24G G41A G44A U53A C66U,≤ 0.5
20,G6A A15U G18C G23C A43G C60U,≤ 0.5
21,C22U C27G U28G U59C,≤ 0.5
22,A21U C46G U47C G56A C60A,≤ 0.5
23,C22U A36C A65G,0.564
24,A37C C60G G67A,≤ 0.5

row,Variant,yeast fitness
1,C5U C27A A42U C49G,0.763
2,C11G A36C U47C C49U A69C,≤ 0.5
3,A21U U28A A40U C55A A70G,≤ 0.5
4,G17C U35C C60U,≤ 0.5
5,C33U A69C,0.726
6,C29G G48C U59A,≤ 0.5
7,U3G U16C G39C A45C C49G C62G,≤ 0.5
8,U2C U54A A70U,0.555
9,C29G C33A C34G,≤ 0.5
10,A20C A42G,0.842
11,A45U C55G,0.528
12,U19C C34U A43U G52C,≤ 0.5
13,U3G C11G A15C C60U,≤ 0.5
14,G23C G39C G50A G68C,≤ 0.5
15,G10C C11G G56C G68A,≤ 0.5
16,C5A C30U G52A,≤ 0.5
17,U7C C33G,0.58
18,C27U G41C U53A C62U,≤ 0.5
19,C5G U26C C29U,≤ 0.5
20,U3A A14U C60G C61U C62G A65U,≤ 0.5
21,U13C G23A,0.759
22,U3A U26A C66U,≤ 0.5
23,A15U G18C C34G A42G G52C,0.575
